Calls of active or inactive are those of the source. No rule for the calls is given here.
What was measured:
Coxsackievirus B2 = assay: Antiviral activity against Human coxsackievirus B2 Ohio-1 infected in african green monkey Vero cells after 3 days by plaque reduction assay; assay type: functional, organism-based, Coxsackievirus B2 (strain Ohio-1)
Method in brief: (§1)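 Plaque reduction assay. Vero 76 cells at 2 × 10^5/well, grown overnight to confluence in D-MEM with 10% FBS. Infected 2 h with 50–100 PFU/well, unadsorbed virus removed. Overlay of D-MEM with 1% inactivated FBS and 0.75% methylcellulose, with or without serial compound dilutions. Incubated at 37 °C for 3 days (HSV-1 KOS, CVB-2 Ohio-1) or 5 days (RSV A2). Fixed and stained with crystal violet in 50% ethanol; plaques counted; EC50 by linear regression.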

Poliovirus 1 = assay: Antiviral activity against Polio virus type1 Sabin strain Chat infected in african green monkey Vero cells after 2 days by plaque reduction assay; assay type: functional, organism-based, Human poliovirus 1 strain Sabin; details: Enterovirus C, 48 h
[1] = (§2) Cytotoxicity against human MT4 cells after 96 hrs by MTT assay; assay type: cell-based; details: MT4 cells
Method in brief: (§3)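 Exponentially growing MT-4 cells at 1 × 10^5 cells/mL in RPMI-1640 with 10% FCS, exposed to serial compound dilutions at 37 °C, 5% CO2. Viability by MTT after 96 h; CC50 is the concentration reducing viability of mock-infected cells by 50%.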

[2] = test system: Human immunodeficiency virus 1; assay: Antiviral activity against HIV1 3B infected in human MT4 cells assessed as protection from virus-induced cytopathogenicity after 4 days by MTT method; assay type: functional, organism-based
Method in brief: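 MT-4 cells, 1 × 10^4/well in RPMI with or without serial compound dilutions, infected with HIV-1 IIIB, 100 CCID50 (m.o.i. 0.01). Protection from virus-induced cytopathogenicity read by MTT.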

[3] = test system: Bovine viral diarrhea virus 1; assay: Antiviral activity against Bovine viral diarrhea virus NADL infected in MDBK cells assessed as protection from virus-induced cytopathogenicity after 3 to 4 days by MTT method; assay type: functional, organism-based, Bovine viral diarrhea virus 1-NADL
Method in brief: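 Cytopathogenicity protection assay. MDBK cells at 3 × 10^4/well, grown overnight to confluence. Infected with BVDV NADL at m.o.i. 0.01 in MEM-E with 0.5% inactivated FBS, 1 mM Na pyruvate and 1% kanamycin. Serial compound dilutions added after 1 h. After 3–4 days at 37 °C, viability read by MTT; EC50 is the concentration giving 50% protection.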

Yellow fever virus = assay: Antiviral activity against Yellow fever virus 17D infected in BHK cells assessed as protection from virus-induced cytopathogenicity after 3 to 4 days by MTT method; assay type: functional, organism-based
[4] = Cytotoxicity against MDBK cells after 48 to 96 hrs by MTT assay; assay type: cell-based, Bos taurus; details: cattle
Method in brief: (§4)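 Cell seeding: MDBK at 6 × 10^5 cells/mL in MEM-E with 10% horse serum and 1 mM Na pyruvate; BHK at 1 × 10^6 cells/mL in MEM-E with 10% FBS. Serial compound dilutions, 37 °C, 5% CO2. Viability of mock-infected cells by MTT after 48–96 h; CC50 is the concentration reducing viability by 50%.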

[5] = Selectivity index, ratio of CC50 for MDBK cells to EC50 for Bovine viral diarrhea virus NADL; assay type: toxicity, cell-based; details: cattle, read-out: Ratio CC50/EC50
Human alphaherpesvirus 1 = assay: Antiviral activity against HSV1 KOS infected in african green monkey Vero cells after 3 days by plaque reduction assay; assay type: functional, organism-based; details: Human alphaherpesvirus 1, KOS, 72 h; method in brief: as §1
Hepatitis C virus [6] = assay: Inhibition of HCV 1b NS5B Cdelta21 RNA dependent RNA polymerase expressed in Escherichia coli after 30 mins by fluorescence assay; assay type: functional, Hepatitis C virus subtype 1b; details: 0.5 h
Method in brief: (§5)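 N-His-tagged NS5B from E. coli Rosetta2(DE3)pLysS (BVDV C-terminal Δ24; HCV1b Δ21), Ni-NTA purified, 500–600 ng per 20 µL reaction. Template 10 µg/mL poly(rC), primer 0.1 µg/mL oligo(rG)12, substrate 80 µM GTP; 20 mM Tris pH 7.0, 0.5 mM MnCl2 or 5 mM MgCl2, 5% DMSO. Enzyme pre-incubated with drug 30 min at room temperature.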

Hepatitis C virus [7] = assay: Antiviral activity against HCV Con1 expressed in human HuH7 cells assessed as NS4A expression after 72 hrs by ELISA-based replicon assay; assay type: functional, organism-based, Hepacivirus hominis; details: isolate Con1, Huh-7, 72 h
Method in brief: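 GS4.1 cells (Huh-7 carrying HCV Con1 subgenomic replicon) at 7.5 × 10^3/well. Ten twofold compound dilutions (top 75 µM), 0.5% DMSO, 72 h at 37 °C; replicon-free Huh-7 as negative control. NS4A measured by ELISA with anti-NS4A mAb A-236, peroxidase secondary and o-phenylenediamine, absorbance 492 nm. EC50 by four-parameter sigmoidal fit.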

[8] = Cytotoxicity against human HuH7 cells after 72 hrs; assay type: cell-based, Huh-7
Method in brief: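 GS4.1 replicon cells treated as in the replicon assay (twofold dilutions up to 75 µM, 72 h). Viability by CellTiter 96 AQueous One Solution; CC50 from % cytotoxicity versus concentration.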

[9] = Selectivity index, ratio of CC50 for human MT4 cells to EC50 for Bovine viral diarrhea virus NADL; assay type: toxicity, cell-based; details: read-out: Ratio CC50/EC50
[10] = test system: Vesicular stomatitis virus; assay: Antiviral activity against VSV Indiana lab infected in african green monkey Vero cells after 2 days by plaque reduction assay; assay type: functional, organism-based
[11] = Inhibition of Bovine viral diarrhea virus NADL NS5B Cdelta24 RNA dependent RNA polymerase expressed in Escherichia coli after 30 mins by fluorescence assay; parameters: species or system Bovine viral diarrhea virus 1-NADL; method in brief: as §5
[12] = Cytotoxicity against african green monkey Vero cells; assay type: cell-based; details: chlorocebus sabaeus
Method in brief: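 Vero 76 monolayers exposed to serial compound dilutions, run in parallel on the same 24-well plates as the plaque-reduction assays. CC50 is the concentration reducing viability of mock-infected cells by 50%.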

[13] = Cytotoxicity against BHK cells after 48 to 96 hrs by MTT assay; assay type: cell-based, Mesocricetus auratus; details: hamster; method in brief: as §4
[14] = test system: Respiratory syncytial virus; assay: Antiviral activity against RSV A2 infected in african green monkey Vero cells after 5 days by plaque reduction assay; assay type: functional, organism-based; details: human respiratory syncytial virus, A2, Vero, 120 h; method in brief: as §1
Vaccinia virus = assay: Antiviral activity against Vaccinia virus Elstree-Lister infected in african green monkey Vero cells after 3 days by plaque reduction assay; assay type: functional, organism-based; details: Orthopoxvirus vaccinia, 72 h
[15] = Selectivity index, ratio of CC50 for human MT4 cells to EC50 for Vaccinia virus Elstree-Lister; assay type: toxicity, cell-based; details: read-out: Ratio CC50/EC50
[16] = Selectivity index, ratio of CC50 for african green monkey Vero cells to EC50 for Vaccinia virus Elstree-Lister; assay type: toxicity, cell-based; details: read-out: Ratio CC50/EC50
MT4 = assay: as §2; assay type: cell-based; details: mt4, 96 h, 96 h; method in brief: as §3
[17] = Bovine viral diarrhea virus isolates and strains, MDBK

SMILES: CC(=O)Nc1ccc(-c2nc3cc(Cl)c(Cl)cc3[nH]2)cc1
- EC50 (Coxsackievirus B2; Enterovirus B, Vero, 72 h): > 100 µM
- EC50 (Poliovirus 1): > 100 µM
- CC50 at 96 h [1]: > 100 µM
- Activity [2]: inactive
- EC50 [3, 17]: 1 µM
- EC50 (Yellow fever virus): > 100 µM
- CC50 ([4]; MDBK cells): 58 µM
- selectivity ratio [5]: 58
- EC50 (Human alphaherpesvirus 1): > 100 µM
- IC50 (Hepatitis C virus [6]): 5 µM
- EC50 (Hepatitis C virus [7]): 32 µM
- CC50 at 72 h [8]: > 75 µM
- selectivity ratio [9]: > 100
- Activity [10]: inactive
- IC50 [11]: 3 µM
- CC50 [12]: > 100 µM
- CC50 [13]: > 100 µM

SMILES: O=[N+]([O-])c1ccc(-c2nc3cc(Cl)c(Cl)cc3[nH]2)cc1
- EC50 (Coxsackievirus B2; Enterovirus B, Vero, 72 h): > 100 µM
- EC50 [14]: > 100 µM
- EC50 (Poliovirus 1): > 100 µM
- CC50 at 96 h [1]: 17 µM
- Activity [2]: inactive
- EC50 [3, 17]: > 56 µM
- EC50 (Yellow fever virus): > 100 µM
- EC50 (Vaccinia virus): 0.1 µM
- CC50 ([4]; MDBK cells): 56 µM
- EC50 (Human alphaherpesvirus 1): > 100 µM
- selectivity ratio [15]: 170
- Activity [10]: inactive
- selectivity ratio [16]: ≥ 1000
- CC50 [12]: ≥ 100 µM
- CC50 [13]: > 100 µM

SMILES: O=C(CN1CCOCC1)Nc1ccc(-c2nc3cc(Cl)c(Cl)cc3[nH]2)cc1
- EC50 (Coxsackievirus B2; vero): > 100 µM
- CC50 (MT4): > 100 µM
- Activity [2]: inactive
- EC50 ([3]; mdbk): > 100 µM
- EC50 (Yellow fever virus): > 100 µM
- CC50 ([4]; mdbk): > 100 µM
- Activity [10]: inactive
- CC50 [12]: > 100 µM
- CC50 [13]: > 100 µM
